Measured values published in ChEMBL document CHEMBL4689842, “EUbOPEN Chemogenomics Library wave 1” (2021).
Values joined by “and” are separate entries in the source; they are usually repeats but may differ in a detail not shown here. Identical values can stand only once.

Tested on: Fibroblast
Experiment: Multiplex assay against human fibroblast
Format: toxicity, cell-based
Method in brief: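 Live cells carried four stains from seeding: Hoechst33342, BioTracker Green Microtubule Cytoskeleton Dye, MitoTracker Red and Annexin V Alexa Fluor 680. They were imaged on a CQ1 microscope at 37°C and 5% CO2 after compound addition. Using CellPathfinder machine-learning gating, cells were split into Hoechst high-intensity objects or normal cells, normal cells into healthy, pyknosed or fragmented nuclei, and pyknosed cells into mitotic or apoptotic; tubulin, mitochondrial-mass and membrane-permeability phenotypes are per cents of healthy-nucleus cells.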

[1] = 12 h, 1 µM, compound concentration 1 uM, replicate 1
[2] = 12 h, 1 µM, compound concentration 1 uM, replicate 2
[3] = 12 h, 10 µM, compound concentration 10 uM, replicate 1
[4] = 12 h, 10 µM, compound concentration 10 uM, replicate 2
[5] = 24 h, 1 µM, compound concentration 1 uM, replicate 1
[6] = 24 h, 1 µM, compound concentration 1 uM, replicate 2
[7] = 24 h, 10 µM, compound concentration 10 uM, replicate 1
[8] = 24 h, 10 µM, compound concentration 10 uM, replicate 2
[9] = 48 h, 10 µM, compound concentration 10 uM, replicate 1
[10] = 48 h, 10 µM, compound concentration 10 uM, replicate 2

CCOC(=O)Nc1cc(-c2ccc(C)c(NS(C)(=O)=O)c2)nn2c(C)nnc12
Population Apoptotic (%) [1]: 75%
Population Fragmented Nuclei (%) [1]: 30%
Population Healthy Nuclei (%) [1]: 44%
Population Hoechst High Intensity Objects (%) [1]: 9%
Population Membrane Permeable-Phenotype (%) [1]: 9%
Population Mitochondria Different-Phenotype (%) [1]: 9%
Population Mitotic Cells (%) [1]: 24%
Population Normal (%) [1]: 90%
Population Pyknosed Nuclei (%) [1]: 24%
Population Tubulin-Different-Phenotype (%) [1]: 10%
Total Cell Count [1]: 184
Population Apoptotic (%) [2]: 60%
Population Fragmented Nuclei (%) [2]: 55%
Population Healthy Nuclei (%) [2]: 34%
Population Hoechst High Intensity Objects (%) [2]: 35%
Population Membrane Permeable-Phenotype (%) [2]: 16%
Population Mitochondria Different-Phenotype (%) [2]: 16%
Population Mitotic Cells (%) [2]: 40%
Population Normal (%) [2]: 64%
Population Pyknosed Nuclei (%) [2]: 9%
Population Tubulin-Different-Phenotype (%) [2]: 11%
Total Cell Count [2]: 81
Population Apoptotic (%) [3]: 70% and 66%
Population Fragmented Nuclei (%) [3]: 30% and 28%
Population Healthy Nuclei (%) [3]: 45% and 56%
Population Hoechst High Intensity Objects (%) [3]: 15% and 13%
Population Mitochondria Different-Phenotype (%) [3]: 9% and 14%
Population Mitotic Cells (%) [3]: 29% and 33%
Population Normal (%) [3]: 84% and 86%
Population Pyknosed Nuclei (%) [3]: 23% and 15%
Total Cell Count [3]: 84 and 231
Population Apoptotic (%) [4]: 50% and 40%
Population Healthy Nuclei (%) [4]: 86%
Population Membrane Permeable-Phenotype (%) [4]: 9% and 0%
Population Mitotic Cells (%) [4]: 50% and 60%
Population Normal (%) [4]: 77% and 97%
Population Pyknosed Nuclei (%) [4]: 2% and 5%
Total Cell Count [4]: 88 and 101
Population Apoptotic (%) [5]: 61%
Population Fragmented Nuclei (%) [5]: 31%
Population Healthy Nuclei (%) [5]: 55%
Population Hoechst High Intensity Objects (%) [5]: 12%
Population Membrane Permeable-Phenotype (%) [5]: 12%
Population Mitochondria Different-Phenotype (%) [5]: 2%
Population Mitotic Cells (%) [5]: 38%
Population Normal (%) [5]: 87%
Population Pyknosed Nuclei (%) [5]: 12%
Population Tubulin-Different-Phenotype (%) [5]: 2%
Total Cell Count [5]: 186
Population Apoptotic (%) [6]: 50%
Population Fragmented Nuclei (%) [6]: 48%
Population Healthy Nuclei (%) [6]: 42%
Population Hoechst High Intensity Objects (%) [6]: 31%
Population Membrane Permeable-Phenotype (%) [6]: 26%
Population Mitochondria Different-Phenotype (%) [6]: 5%
Population Mitotic Cells (%) [6]: 50%
Population Normal (%) [6]: 68%
Population Pyknosed Nuclei (%) [6]: 8%
Population Tubulin-Different-Phenotype (%) [6]: 15%
Total Cell Count [6]: 66
Population Apoptotic (%) [7]: 60% and 56%
Population Fragmented Nuclei (%) [7]: 22% and 18%
Population Healthy Nuclei (%) [7]: 47% and 66%
Population Hoechst High Intensity Objects (%) [7]: 6% and 12%
Population Membrane Permeable-Phenotype (%) [7]: 22% and 8%
Population Mitochondria Different-Phenotype (%) [7]: 6% and 4%
Population Mitotic Cells (%) [7]: 39% and 43%
Population Normal (%) [7]: 94% and 88%
Population Pyknosed Nuclei (%) [7]: 29% and 15%
Total Cell Count [7]: 100 and 225
Population Healthy Nuclei (%) [8]: 46% and 90%
Population Membrane Permeable-Phenotype (%) [8]: 3% and 0%
Population Mitochondria Different-Phenotype (%) [8]: 10% and 16%
Population Mitotic Cells (%) [8]: 100% and 71%
Population Normal (%) [8]: 71% and 97%
Total Cell Count [8]: 88 and 137
Population Apoptotic (%) [9]: 54%
Population Fragmented Nuclei (%) [9]: 30%
Population Healthy Nuclei (%) [9]: 56%
Population Hoechst High Intensity Objects (%) [9]: 16%
Population Membrane Permeable-Phenotype (%) [9]: 16%
Population Mitochondria Different-Phenotype (%) [9]: 0%
Population Mitotic Cells (%) [9]: 45%
Population Normal (%) [9]: 83%
Population Pyknosed Nuclei (%) [9]: 12%
Population Tubulin-Different-Phenotype (%) [9]: 8%
Total Cell Count [9]: 105
Population Apoptotic (%) [10]: 100%
Population Fragmented Nuclei (%) [10]: 18%
Population Healthy Nuclei (%) [10]: 80%
Population Hoechst High Intensity Objects (%) [10]: 10%
Population Membrane Permeable-Phenotype (%) [10]: 2%
Population Mitochondria Different-Phenotype (%) [10]: 1%
Population Mitotic Cells (%) [10]: 0%
Population Normal (%) [10]: 89%
Population Pyknosed Nuclei (%) [10]: 0%
Population Tubulin-Different-Phenotype (%) [10]: 1%
Total Cell Count [10]: 114

C=CC(=O)Nc1cccc(Oc2nc(Nc3ccc(N4CCN(C)CC4)cc3OC)ncc2Cl)c1
Population Fragmented Nuclei (%) [1]: 28%
Population Healthy Nuclei (%) [1]: 65%
Population Hoechst High Intensity Objects (%) [1]: 24%
Population Mitochondria Different-Phenotype (%) [1]: 14%
Population Normal (%) [1]: 75%
Population Pyknosed Nuclei (%) [1]: 6%
Population Tubulin-Different-Phenotype (%) [1]: 45%
Total Cell Count [1]: 324
Population Apoptotic (%) [2]: 60%
Population Fragmented Nuclei (%) [2]: 44%
Population Healthy Nuclei (%) [2]: 48%
Population Hoechst High Intensity Objects (%) [2]: 23%
Population Membrane Permeable-Phenotype (%) [2]: 5%
Population Mitochondria Different-Phenotype (%) [2]: 26%
Population Mitotic Cells (%) [2]: 40%
Population Normal (%) [2]: 76%
Population Pyknosed Nuclei (%) [2]: 7%
Population Tubulin-Different-Phenotype (%) [2]: 64%
Total Cell Count [2]: 92
Population Apoptotic (%) [3]: 62%
Population Fragmented Nuclei (%) [3]: 39%
Population Healthy Nuclei (%) [3]: 42%
Population Hoechst High Intensity Objects (%) [3]: 15%
Population Membrane Permeable-Phenotype (%) [3]: 7%
Population Mitochondria Different-Phenotype (%) [3]: 2%
Population Mitotic Cells (%) [3]: 37%
Population Normal (%) [3]: 84%
Population Pyknosed Nuclei (%) [3]: 18%
Population Tubulin-Different-Phenotype (%) [3]: 10%
Total Cell Count [3]: 237
Population Apoptotic (%) [4]: 20%
Population Fragmented Nuclei (%) [4]: 57%
Population Healthy Nuclei (%) [4]: 34%
Population Hoechst High Intensity Objects (%) [4]: 36%
Population Membrane Permeable-Phenotype (%) [4]: 18%
Population Mitochondria Different-Phenotype (%) [4]: 4%
Population Mitotic Cells (%) [4]: 80%
Population Normal (%) [4]: 64%
Population Pyknosed Nuclei (%) [4]: 7%
Population Tubulin-Different-Phenotype (%) [4]: 18%
Total Cell Count [4]: 100
Population Apoptotic (%) [5]: 61%
Population Fragmented Nuclei (%) [5]: 29%
Population Healthy Nuclei (%) [5]: 60%
Population Hoechst High Intensity Objects (%) [5]: 47%
Population Membrane Permeable-Phenotype (%) [5]: 1%
Population Mitochondria Different-Phenotype (%) [5]: 26%
Population Mitotic Cells (%) [5]: 38%
Population Normal (%) [5]: 52%
Population Pyknosed Nuclei (%) [5]: 9%
Population Tubulin-Different-Phenotype (%) [5]: 38%
Total Cell Count [5]: 265
Population Apoptotic (%) [6]: 66%
Population Fragmented Nuclei (%) [6]: 31%
Population Healthy Nuclei (%) [6]: 56%
Population Hoechst High Intensity Objects (%) [6]: 37%
Population Membrane Permeable-Phenotype (%) [6]: 7%
Population Mitochondria Different-Phenotype (%) [6]: 48%
Population Mitotic Cells (%) [6]: 33%
Population Normal (%) [6]: 62%
Population Pyknosed Nuclei (%) [6]: 12%
Population Tubulin-Different-Phenotype (%) [6]: 70%
Total Cell Count [6]: 77
Population Apoptotic (%) [7]: 70%
Population Fragmented Nuclei (%) [7]: 33%
Population Healthy Nuclei (%) [7]: 50%
Population Hoechst High Intensity Objects (%) [7]: 19%
Population Membrane Permeable-Phenotype (%) [7]: 3%
Population Mitochondria Different-Phenotype (%) [7]: 4%
Population Mitotic Cells (%) [7]: 30%
Population Normal (%) [7]: 80%
Population Pyknosed Nuclei (%) [7]: 16%
Population Tubulin-Different-Phenotype (%) [7]: 10%
Total Cell Count [7]: 231
Population Apoptotic (%) [8]: 0%
Population Fragmented Nuclei (%) [8]: 61%
Population Healthy Nuclei (%) [8]: 35%
Population Hoechst High Intensity Objects (%) [8]: 29%
Population Membrane Permeable-Phenotype (%) [8]: 4%
Population Mitochondria Different-Phenotype (%) [8]: 9%
Population Mitotic Cells (%) [8]: 100%
Population Normal (%) [8]: 70%
Population Pyknosed Nuclei (%) [8]: 3%
Population Tubulin-Different-Phenotype (%) [8]: 14%
Total Cell Count [8]: 85
